Source: article PMC3480199 (Journal of medicinal chemistry, 2012)
Where two headings read alike, the source gives them in different places.

How the values were obtained:
[1] = system: T. brucei cells; assay: Protein synthesis inhibition assay; assay type: cell-based, Trypanosoma brucei; settings: 4 h, concentrations 1 to 16 times the 48 hour EC50
Outline: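 Mid-log bloodstream-form T. brucei (5×10^5 cells/well) in HMI-9 medium, given test compound in triplicate and preincubated 15 min, with a no-drug control on each plate. Cells cultured with 3H-histidine; filters counted by scintillation.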

[2] = target: T1, human mitochondrial MetRS (Homo sapiens, UniProt Q96GW9); assay: Human mitochondrial methionyl-tRNA synthetase aminoacylation assay; assay type: biochemical
T1 sequence (Q96GW9 30-593): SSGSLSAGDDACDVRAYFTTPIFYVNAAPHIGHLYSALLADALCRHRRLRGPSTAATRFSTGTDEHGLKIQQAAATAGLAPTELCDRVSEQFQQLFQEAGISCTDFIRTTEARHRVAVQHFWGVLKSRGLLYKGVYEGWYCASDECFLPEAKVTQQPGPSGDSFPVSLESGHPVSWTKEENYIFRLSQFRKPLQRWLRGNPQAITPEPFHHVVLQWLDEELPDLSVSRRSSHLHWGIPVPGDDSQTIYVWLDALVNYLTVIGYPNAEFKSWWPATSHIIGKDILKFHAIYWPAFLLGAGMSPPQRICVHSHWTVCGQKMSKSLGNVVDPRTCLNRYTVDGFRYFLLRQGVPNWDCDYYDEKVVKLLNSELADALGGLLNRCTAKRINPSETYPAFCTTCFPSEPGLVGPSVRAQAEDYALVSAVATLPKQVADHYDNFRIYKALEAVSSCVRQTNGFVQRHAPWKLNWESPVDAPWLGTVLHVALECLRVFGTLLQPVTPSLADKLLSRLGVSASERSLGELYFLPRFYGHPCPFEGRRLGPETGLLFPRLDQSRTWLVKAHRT
Outline: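 Recombinant enzyme (20 nM) preincubated 15 min with 12 serial two-fold dilutions of test compound in 50 mM Tris-HCl pH 8.0, 2.5 mM MgCl2, 2.5 mM KCl, 0.2 mM spermine, 0.2 mg/mL BSA, 2.5 mM DTT, 1 U/mL pyrophosphatase. Started with 200 μg/mL E. coli tRNA, 2.5 mM ATP, 250 nM [3H]methionine; 120 min, 37°C. Filtered, TCA-washed, scintillation-counted in quadruplicate; IC50 by sigmoidal nonlinear regression.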

[3] = system: CRL-8155 human lymphoblast cell line; assay: Mammalian cell growth inhibition assay; assay type: cell-based; settings: CRL8155, 48 h, read-out: CRL-8155 IC50
[4] = system: T. brucei rhodesiense; assay: Efficacy studies in mice; assay type: in vivo; settings: 50 mg/kg oral every 12 h for 4 days
[5] = system: MDR1-MDCKII cells; assay: MDR1-MDCKII assay; settings: 3 μM
[6] = system: MDR1-MDCKII cells; settings: dog, MDCK-MDR1, 60 min, 3 μM

Compound | IC50 [2] [µM] | Incorporation of 3H-amino acid into proteins [1] | IC50 [3] [µM] | further results
C[C@@H]1C[C@@H]([C@H](O)CC2CC(=O)NC(=O)C2)C(=O)[C@@H](C)C1 [cycloheximide] |  | dose dependent decrease |  | 
Oc1cc(NCCCNCc2cc(Cl)cc(Cl)c2)nc2ccccc12 [Compound 1] |  | dose dependent decrease |  | 
O=C(NCCCNCc1cc(Cl)cc(Cl)c1)Nc1ccsc1 [Compound 26, 1-[3-(3,5-Dichloro-benzylamino)-propyl]-3-thiophen-3-yl-urea] | 4.35 | dose dependent decrease | 12 | Extension of survival [4]: 1 days; Toxicity in treated mice [4]: No toxicity
NCCCC(N)(C(=O)O)C(F)F (stereo not shown) [DFMO, difluoromethylornithine] |  | did not result in a dose dependent decrease |  | 
CC(C)CN(C[C@@H](O)[C@H](Cc1ccccc1)NC(=O)O[C@H]1CCOC1)S(=O)(=O)c1ccc(N)cc1 [Amprenavir] |  |  |  | AQ (typical control value) [5]: > 0.5
CC(C)NCC(O)COc1cccc2ccccc12 (stereo not shown) [Propranolol] |  |  |  | AQ (typical control value) [6]: < 0.5
O=C(NCCCNCc1cc(Cl)cc(Cl)c1)Nc1ccccc1 [Compound 2, 1-(3-(3,5-Dichlorobenzylamino)propyl)-3-phenylurea] | > 10 |  | 12 | Selectivity Index Human IC50 / T. brucei IC50 ([2]; human mitochondrial MetRS IC50 over T. brucei MetRS IC50): >175

Now from value to molecule, other results behind:

IC50 [2] [µM] | Compound | Incorporation of 3H-amino acid into proteins [1] | IC50 [3] [µM] | further results
6.59 | COc1cc(Cl)cc(CNCCCNC(=O)Nc2ccsc2)c1 [Compound 27, 1-[3-(3-Chloro-5-methoxy-benzylamino)-propyl]-3-thiophen-3-yl-urea] |  | 22 | 
8.35 | COc1cc(Cl)cc(CNCCCNC(=O)Nc2ccccc2)c1 [Compound 4] |  | 20 | 
5.43 | O=C(NCCCNCc1cc(Cl)cc(Cl)c1)Nc1cccc(O)c1 [Compound 17] |  | 12 | 
4.25 | O=C(NCCCNCc1cc(Cl)cc(Cl)c1)Nc1cccc(F)c1 [Compound 18] |  | 43.2 | 
3.72 | O=C(NCCCNCc1cc(Cl)cc(Cl)c1)Nc1ccccc1O [Compound 16] |  | > 20 | 
3.06 | O=C(NCCCNCc1cc(Cl)cc(Cl)c1)Nc1cccs1 [Compound 28] |  | 9.5 | 
